Test results as given in PMC2234573 (The Journal of General Physiology, 2004).
Values joined by “and” are separate entries in the source; they are usually repeats but may differ in a detail not shown here. Equal entries are not always repeated. Where two headings read alike, the source gives them in different places. Each block holds one molecule with its values, some of them ahead of it.

Legend:
TrpM2 = details: cytosolic, ref Perraud et al., 2001, Sano et al.; cited from earlier work
[1] = test system: Ca^2+- and ATP-sensitive nonselective cation channels (CA-NSCs); experiment: Excised inside-out patch recording of CA-NSC channel gating; assay type: biochemical, rat; details: for Inhibition of Po / effect on gating (in words): cytosolic exposure, Fig. 3 A; for Prevention of inhibition by concomitantly added ATP (in words): Fig. 3 B, 100 μM ATP for PI(4,5)P2
[2] = test system: Ca^2+- and ATP-sensitive nonselective cation channels (CA-NSCs); assay type: biochemical, rat; details: for Effect on the i([DV]) dose response curve (in words): 1 mM nucleotide
In short: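 Inside-out patches from rat brain capillary endothelial cells, cultured 5–6 d, at 25°C. Pipette: 140 mM NaCl, 30 μM benzamil, pH 7.4. Bath: 140 mM KCl or NMDG-Cl, pH 7.1, plus 1 mM CaCl2. i(V) is recorded ± 70 μM DV. KCl data get linear fits; NMDG data get GHK fits with asymptotic negative-potential slope. Currents at −40 mV ± 1 mM nucleotide are normalized to in-patch control and Hill-fitted.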

[3] = test system: CA-NSC channels present in astrocytes; details: ref Chen et al., 2003; cited from earlier work
[4] = test system: Ca^2+- and ATP-sensitive nonselective cation channels (CA-NSCs); experiment: Ensemble fitting of kinetic binding models to the dose response curves; assay type: biochemical, rat; details: noncompetitive model with allosteric destabilization, one subunit
In short: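 Custom software ensemble-fits the two-ligand extensions of a reversible-binding scheme to 18 normalized dose response curves (Po, opening and closing rates) from inside-out patches. Error function is summed squared differences between predicted and measured values. Open-state Kds are constrained by microscopic reversibility. Unliganded opening rate is fixed at its average (−40 mV, 1 mM cytosolic Ca2+).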

TrpM4b = details: ref Nilius et al., 2004, cited from earlier work
[5] = test system: Ca^2+- and ATP-sensitive nonselective cation channels (CA-NSCs); details: read-out: [Ca2+]i required for half-maximal activation; freshly excised channels; ref Csanády and Adam-Vizi, 2003; cited from earlier work
[6] = Decay of decavanadate in bath solution measured by photometry; assay type: physicochemical; details: pH = 7.1, T = 25°C
In short: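 DV stock is 50 mM Na3VO4 brought to pH 2.0, kept at +4°C, used within 24 h and diluted into bath under 90 min before use. Spectra of 1 mM Na3VO4 in bath (pH 7.1, 25°C) are taken 0–8 h after preparation against a boiled same-composition blank. DV is tracked as peak absorbance at ~390 nm, and the decay is single-exponential fitted.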

[7] = read-out: K1/2 for inhibition of opening rate, 1 mM Ca2+ i, Vm −40 mV, no DV, Hill fit, deactivated channels
[8] = 70 μM DV, NaCl pipette, KCl bath

Molecule: Nc1ncnc2c1ncn2[C@@H]1O[C@H](COP(=O)(O)OP(=O)(O)OC[C@H]2OC(O)[C@H](O)[C@@H]2O)[C@@H](O)[C@H]1O (stereo partly drawn) [ADP-ribose]
- Effect on TrpM2 (in words) (TrpM2): activated
- Inhibition of Po / effect on gating (in words) ([1]; 1 mM Ca2+ i, −40 mV): inhibited to a variable extent

- IC50 [1, 7]: 4.3 ± 0.5 µM
- Predicted decrease in nucleotide affinity brought upon by DV binding [4]: ~10^5 fold
Molecule: Nc1ncnc2c1ncn2[C@@H]1O[C@H](COP(=O)(O)OP(=O)(O)O)[C@@H](O)[C@H]1O [ADP]
- Effect on the i([DV]) dose response curve (in words) [2]: not altered
- Increase of K1/2 for inhibition of Po caused by DV ([1]; ~1.6 μM DV vs no DV): ~20 ×
- Nucleotide sensitivity of astrocyte CA-NSC channels (in words) [3]: insensitive
- Inhibition of TrpM4b (in words) (TrpM4b): the most potent inhibitor

Molecule: Nc1ncnc2c1ncn2[C@@H]1O[C@H](COP(=O)(O)OP(=O)(O)NP(=O)(O)O)[C@@H](O)[C@H]1O [AMPPNP]
- Inhibition of Po / effect on gating (in words) ([1]; 1 mM Ca2+ i, −40 mV): effectively inhibited

- IC50 [1, 7]: 1.1 ± 0.2 µM
- Predicted decrease in nucleotide affinity brought upon by DV binding [4]: ~10^3 fold
Molecule: Nc1ncnc2c1ncn2[C@@H]1O[C@H](COP(=O)(O)O)[C@@H](O)[C@H]1O [AMP]
- Effect on the i([DV]) dose response curve (in words) [2]: not altered
- Po ([1]; 1 mM AMP in the presence of ~8 μM DV): ~0.25
- Increase of K1/2 for inhibition of Po caused by DV ([1]; ~8 μM DV vs no DV): ~90 ×
- Nucleotide sensitivity of astrocyte CA-NSC channels (in words) [3]: insensitive

- IC50 ([1]; read-out: K1/2 for inhibition of Po, 1 mM Ca2+ i, −80 mV): 7.3 ± 1 µM
- IC50 ([1]; read-out: K1/2 for inhibition of Po, 10 mM Ca2+ i, −40 mV): 52 ± 6 µM
- IC50 ([1]; read-out: K1/2 for inhibition of Po, freshly excised (~10 s) channels in 100 μM Ca2+, −40 mV, tentative analysis): 34 ± 3 µM
- IC50 [1, 7]: 11 ± 2 µM
- IC50 ([1]; read-out: K1/2 for inhibition of opening rate, 1 mM Ca2+ i, −80 mV): 8.4 ± 2 µM
- IC50 ([1]; read-out: K1/2 for inhibition of opening rate, 10 mM Ca2+ i, −40 mV): 14 ± 5 µM
- IC50 ([1]; read-out: K1/2 for inhibition of opening rate, freshly excised (~10 s) channels in 100 μM Ca2+, −40 mV, tentative analysis): 15 ± 2 µM
- Predicted decrease in nucleotide affinity brought upon by DV binding [4]: ~200 fold
Molecule: Nc1ncnc2c1ncn2[C@@H]1O[C@H](COP(=O)(O)OP(=O)(O)OP(=O)(O)O)[C@@H](O)[C@H]1O [ATP]
- Effect on the i([DV]) dose response curve (in words) [2]: not altered
- Increase of K1/2 for inhibition of Po ([1]; 10 mM vs 1 mM Ca2+ i): ~3 fold
- Opening rate (normalized) ([1]; (b) 10 μM total ATP, 1 mM free Ca2+, 2 mM free Mg2+): 0.62 ± 0.12 (n = 3)
- Opening rate (normalized) ([1]; (c) 10 μM total ATP, 10 mM free Ca2+, 2.01 mM free Mg2+): 0.61 ± 0.10 (n = 4)
- Opening rate (normalized) ([1]; (d) 100 μM total ATP, 1 mM free Ca2+, 0.184 mM free Mg2+): 0.094 ± 0.043 (n = 6)
- Opening rate (normalized) ([1]; (e) 100 μM total ATP, 1 mM free Ca2+, 2.03 mM free Mg2+): 0.10 ± 0.03 (n = 14)
- Opening rate (normalized) ([1]; (f) 100 μM total ATP, 1 mM free Ca2+, 9.91 mM free Mg2+): 0.16 ± 0.06 (n = 6)
- Increase of K1/2 for inhibition of Po caused by DV ([1]; ~1.6 μM DV vs no DV): ~40 ×
- Decrease of K1/2 for inhibition of Po ([1]; −80 mV vs −40 mV): ≈ 2 fold
- Nucleotide sensitivity of astrocyte CA-NSC channels (in words) [3]: inhibited
- Fraction of TrpM4b current insensitive to nucleotide (TrpM4b; even millimolar [ATP]): ~20%

Molecule: Nc1ncnc2c1ncn2[C@@H]1O[C@H](CO)[C@@H](O)[C@H]1O [Ado, adenosine]
- Prevention of inhibition by concomitantly added ATP (in words) [1]: none
- Inhibition of Po / effect on gating (in words) ([1]; 1 mM Ca2+ i, −40 mV): inhibited only at high concentrations

Molecule: [Ca+2] [Ca^2+]
- EC50 [5]: ~20 µM

- EC50 ([2]; read-out: K1/2 for stimulation of single-channel conductance, no nucleotides (control), −40 mV): 1.7 ± 0.3 µM
- EC50 ([1]; read-out: K1/2 for stimulation of Po, 1 mM Ca2+ i, −40 mV, no nucleotides): 0.09 µM
- Time constant of decay in bath solution [6]: ~4 h
Molecule: [O]=[V]([O-])([O-])[O][V]1(=[O])[O][V]2(=[O])[O][V](=[O])([O][V](=[O])([O-])[O-])[O][V](=[O])([O]2)[O][V]2(=[O])[O][V](=[O])([O][V](=[O])([O-])[O-])[O][V](=[O])([O]1)[O]2 (stereo not drawn) [DV, decavanadate]
- Increase of single-channel (slope) conductance relative to control [2, 8]: 34 ± 2% and ~30%
- Reversal potential [2, 8]: −1 ± 2 mV
- Slope conductance [2, 8]: 42 ± 3 pS
- Asymptotic conductance at negative potentials ([2]; 70 μM DV, NaCl pipette, NMDG-Cl bath, n = 3): 36 ± 0.5 pS
- K1/2 for conductance relative to K1/2 for stimulation of gating ([2]; higher): ~20 fold
- Increase of K1/2 for stimulation of Po caused by nucleotide ([1]; 1 mM ADP vs control): ~80 ×
- Increase of K1/2 for stimulation of Po caused by nucleotide ([1]; 1 mM AMP vs control): ~270 ×
- Increase of K1/2 for stimulation of Po caused by nucleotide ([1]; 1 mM ATP vs control): ~35 ×

Molecule: Nc1nc2c(ncn2[C@@H]2O[C@H](COP(=O)(O)OP(=O)(O)OP(=O)(O)O)[C@@H](O)[C@H]2O)c(=O)[nH]1 [GTP]
- Inhibition of Po / effect on gating (in words) ([1]; 1 mM Ca2+ i, −40 mV): compatible with inhibition
- Inhibition of TrpM4b (in words) (TrpM4b): poor inhibitors

Molecule: Nc1ncnc2c1ncn2[C@@H]1O[C@H](COP(=O)(O)OP(=O)(O)OC[C@H]2O[C@@H]([n+]3cccc(C(=O)O)c3)[C@H](O)[C@@H]2O)[C@@H](O)[C@H]1OP(=O)(O)O [NAADP]
- Inhibition of Po / effect on gating (in words) ([1]; 1 mM Ca2+ i, −40 mV): inhibited to a variable extent

Molecule: NC(=O)C1=CN([C@@H]2O[C@H](COP(=O)(O)OP(=O)(O)OC[C@H]3O[C@@H](n4cnc5c(N)ncnc54)[C@H](O)[C@@H]3O)[C@@H](O)[C@H]2O)C=CC1 [NADH]
- Inhibition of Po / effect on gating (in words) ([1]; 1 mM Ca2+ i, −40 mV): inhibited to a variable extent

Molecule: NC(=O)C1=CN([C@@H]2O[C@H](COP(=O)(O)OP(=O)(O)OC[C@H]3O[C@@H](n4cnc5c(N)ncnc54)[C@H](OP(=O)(O)O)[C@@H]3O)[C@@H](O)[C@H]2O)C=CC1 [NADPH]
- Inhibition of Po / effect on gating (in words) ([1]; 1 mM Ca2+ i, −40 mV): inhibited to a variable extent

Molecule: NC(=O)c1ccc[n+]([C@@H]2O[C@H](COP(=O)([O-])OP(=O)(O)OC[C@H]3O[C@@H](n4cnc5c(N)ncnc54)[C@H](OP(=O)(O)O)[C@@H]3O)[C@@H](O)[C@H]2O)c1 [NADP^+]
- Inhibition of Po / effect on gating (in words) ([1]; 1 mM Ca2+ i, −40 mV): inhibited to a variable extent

Molecule: NC(=O)c1ccc[n+]([C@@H]2O[C@H](COP(=O)([O-])OP(=O)(O)OC[C@H]3O[C@@H](n4cnc5c(N)ncnc54)[C@H](O)[C@@H]3O)[C@@H](O)[C@H]2O)c1 [NAD^+]
- Effect on TrpM2 (in words) (TrpM2): activated
- Inhibition of Po / effect on gating (in words) ([1]; 1 mM Ca2+ i, −40 mV): inhibited to a variable extent

Molecule: O=P(O)(O)OC[C@H]1O[C@H](OP(=O)(O)OP(=O)(O)O)[C@H](O)[C@@H]1O [PRPP, phospho-ribosyl-PP]
- Prevention of inhibition by concomitantly added ATP (in words) [1]: none
- Inhibition of Po / effect on gating (in words) ([1]; 1 mM Ca2+ i, −40 mV): failed to inhibit channel activity

Molecule: O=P(O)(O)O [Pi, Inorganic phosphate]
- Prevention of inhibition by concomitantly added ATP (in words) [1]: none
- Inhibition of Po / effect on gating (in words) ([1]; 1 mM Ca2+ i, −40 mV): had little effect

Molecule: O=c1ccn([C@@H]2O[C@H](COP(=O)(O)OP(=O)(O)OP(=O)(O)O)[C@@H](O)[C@H]2O)c(=O)[nH]1 [UTP]
- Inhibition of Po / effect on gating (in words) ([1]; 1 mM Ca2+ i, −40 mV): compatible with inhibition
- Inhibition of TrpM4b (in words) (TrpM4b): poor inhibitors

Molecule: N=c1c2ncn3c2ncn1[C@@H]1O[C@H](COP(=O)(O)OP(=O)(O)OC[C@H]2O[C@@H]3[C@H](O)[C@@H]2O)[C@@H](O)[C@H]1O [cADP-ribose]
- Prevention of inhibition by concomitantly added ATP (in words) [1]: none
- Inhibition of Po / effect on gating (in words) ([1]; 1 mM Ca2+ i, −40 mV): failed to inhibit channel activity

Molecule: Nc1nc2c(ncn2[C@@H]2O[C@@H]3COP(=O)(O)O[C@H]3[C@H]2O)c(=O)[nH]1 [cGMP]
- Prevention of inhibition by concomitantly added ATP (in words) [1]: none
- Inhibition of Po / effect on gating (in words) ([1]; 1 mM Ca2+ i, −40 mV): failed to affect gating

Molecule: [O]=[V]([O-])([O-])[O-] [orthovanadate]
- Increase in single-channel current size ([2]; 1-mM orthovanadate solution (untreated, contains trace DV)): ~30%
- Effect of vanadate solution on CA-NSC gating (in words) ([1]; 1-mM vanadate solution, 1 mM Ca2+ i): robust stimulation of channel gating to a Po close to unity

Molecule: O=P(O)(O)OP(=O)(O)O [pyrophosphate]
- Inhibition ([1]; 2 mM, n = 4): 92 ± 2%

Molecule: O=C[C@H](O)[C@H](O)[C@H](O)COP(=O)(O)O [ribose-5P]
- Prevention of inhibition by concomitantly added ATP (in words) [1]: none
- Inhibition of Po / effect on gating (in words) ([1]; 1 mM Ca2+ i, −40 mV): failed to inhibit channel activity

Molecule: phosphatidyl inositol 4,5-bisphosphate [PI(4,5)P2]
- Inhibition of Po / effect on gating (in words) ([1]; 1 mM Ca2+ i, −40 mV): affected neither CA-NSC gating
